ChEMBL document CHEMBL5058577, “EUbOPEN Chemogenomics Library 2 (Multiplex)” (2022)

Tested on: HEK-293T
Assay: Multiplex assay against HEK293T
Format: toxicity, cell-based
Conditions: human
In short: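 With compound added, live cells were imaged on a CQ1 microscope at 37°C and 5% CO2; staining with Hoechst33342, BioTracker Green Microtubule Cytoskeleton Dye, MitoTracker Red and Annexin V Alexa Fluor 680 had been done at seeding. The CellPathfinder machine-learning gating scheme split cells into Hoechst high-intensity objects or normal cells, normal cells into healthy, pyknosed or fragmented nuclei, and pyknosed cells into mitotic or apoptotic. The tubulin, mitochondrial-mass and membrane-permeability phenotypes are per cents of healthy-nucleus cells.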

[1] = 12 h, 1 µM, compound concentration 1 uM, replicate 1
[2] = 12 h, 1 µM, compound concentration 1 uM, replicate 2
[3] = 12 h, 10 µM, compound concentration 10 uM, replicate 1
[4] = 12 h, 10 µM, compound concentration 10 uM, replicate 2
[5] = 24 h, 1 µM, compound concentration 1 uM, replicate 1
[6] = 24 h, 1 µM, compound concentration 1 uM, replicate 2
[7] = 24 h, 10 µM, compound concentration 10 uM, replicate 1
[8] = 24 h, 10 µM, compound concentration 10 uM, replicate 2
[9] = 48 h, 1 µM, compound concentration 1 uM, replicate 1
[10] = 48 h, 1 µM, compound concentration 1 uM, replicate 2
[11] = 48 h, 10 µM, compound concentration 10 uM, replicate 1
[12] = 48 h, 10 µM, compound concentration 10 uM, replicate 2

Cc1ccccc1C(=O)Nc1ccc(C(=O)N2CCCC(N(C)C)c3ccccc32)cc1.Cl (centres undefined)
Population Apoptotic (%) [1]: 18% | Population Fragmented Nuclei (%) [1]: 6% | Population Healthy Nuclei (%) [1]: 80% | Population Hoechst High Intensity Objects (%) [1]: 8% | Population Membrane Permeable-Phenotype (%) [1]: 0% | Population Mitochondria Different-Phenotype (%) [1]: 51% | Population Mitotic Cells (%) [1]: 81% | Population Normal (%) [1]: 91% | Population Pyknosed Nuclei (%) [1]: 12% | Population Tubulin-Different-Phenotype (%) [1]: 33% | Total Cell Count [1]: 519 | Population Apoptotic (%) [2]: 53% | Population Fragmented Nuclei (%) [2]: 5% | Population Healthy Nuclei (%) [2]: 79% | Population Hoechst High Intensity Objects (%) [2]: 6% | Population Mitochondria Different-Phenotype (%) [2]: 72% | Population Mitotic Cells (%) [2]: 46% | Population Normal (%) [2]: 93% | Population Pyknosed Nuclei (%) [2]: 14% | Population Tubulin-Different-Phenotype (%) [2]: 29% | Total Cell Count [2]: 412 | Population Apoptotic (%) [3]: 53% | Population Fragmented Nuclei (%) [3]: 6% | Population Healthy Nuclei (%) [3]: 70% | Population Hoechst High Intensity Objects (%) [3]: 8% | Population Membrane Permeable-Phenotype (%) [3]: 0% | Population Mitochondria Different-Phenotype (%) [3]: 74% | Population Mitotic Cells (%) [3]: 46% | Population Normal (%) [3]: 91% | Population Pyknosed Nuclei (%) [3]: 22% | Population Tubulin-Different-Phenotype (%) [3]: 60% | Total Cell Count [3]: 233 | Population Apoptotic (%) [4]: 64% | Population Fragmented Nuclei (%) [4]: 8% | Population Healthy Nuclei (%) [4]: 72% | Population Hoechst High Intensity Objects (%) [4]: 15% | Population Mitochondria Different-Phenotype (%) [4]: 82% | Population Mitotic Cells (%) [4]: 35% | Population Normal (%) [4]: 84% | Population Pyknosed Nuclei (%) [4]: 18% | Population Tubulin-Different-Phenotype (%) [4]: 61% | Total Cell Count [4]: 285 | Population Apoptotic (%) [5]: 31% | Population Fragmented Nuclei (%) [5]: 11% | Population Healthy Nuclei (%) [5]: 79% | Population Hoechst High Intensity Objects (%) [5]: 5% | Population Membrane Permeable-Phenotype (%) [5]: 0% | Population Mitochondria Different-Phenotype (%) [5]: 28% | Population Mitotic Cells (%) [5]: 68% | Population Normal (%) [5]: 94% | Population Pyknosed Nuclei (%) [5]: 8% | Population Tubulin-Different-Phenotype (%) [5]: 17% | Total Cell Count [5]: 727 | Population Apoptotic (%) [6]: 30% | Population Fragmented Nuclei (%) [6]: 5% | Population Healthy Nuclei (%) [6]: 83% | Population Hoechst High Intensity Objects (%) [6]: 4% | Population Mitochondria Different-Phenotype (%) [6]: 52% | Population Mitotic Cells (%) [6]: 69% | Population Normal (%) [6]: 95% | Population Pyknosed Nuclei (%) [6]: 11% | Population Tubulin-Different-Phenotype (%) [6]: 19% | Total Cell Count [6]: 567 | Population Apoptotic (%) [7]: 41% | Population Fragmented Nuclei (%) [7]: 8% | Population Healthy Nuclei (%) [7]: 70% | Population Hoechst High Intensity Objects (%) [7]: 7% | Population Membrane Permeable-Phenotype (%) [7]: 0% | Population Mitochondria Different-Phenotype (%) [7]: 71% | Population Mitotic Cells (%) [7]: 58% | Population Normal (%) [7]: 92% | Population Pyknosed Nuclei (%) [7]: 21% | Population Tubulin-Different-Phenotype (%) [7]: 46% | Total Cell Count [7]: 268 | Population Apoptotic (%) [8]: 44% | Population Fragmented Nuclei (%) [8]: 7% | Population Healthy Nuclei (%) [8]: 73% | Population Hoechst High Intensity Objects (%) [8]: 14% | Population Mitochondria Different-Phenotype (%) [8]: 83% | Population Mitotic Cells (%) [8]: 55% | Population Normal (%) [8]: 85% | Population Pyknosed Nuclei (%) [8]: 18% | Total Cell Count [8]: 285 | Population Apoptotic (%) [9]: 13% | Population Fragmented Nuclei (%) [9]: 13% | Population Healthy Nuclei (%) [9]: 78% | Population Hoechst High Intensity Objects (%) [9]: 2% | Population Membrane Permeable-Phenotype (%) [9]: 1% | Population Mitochondria Different-Phenotype (%) [9]: 24% | Population Mitotic Cells (%) [9]: 86% | Population Normal (%) [9]: 97% | Population Pyknosed Nuclei (%) [9]: 8% | Population Tubulin-Different-Phenotype (%) [9]: 17% | Total Cell Count [9]: 1095 | Population Apoptotic (%) [10]: 34% | Population Fragmented Nuclei (%) [10]: 10% | Population Healthy Nuclei (%) [10]: 82% | Population Hoechst High Intensity Objects (%) [10]: 4% | Population Membrane Permeable-Phenotype (%) [10]: 0% | Population Mitochondria Different-Phenotype (%) [10]: 30% | Population Mitotic Cells (%) [10]: 65% | Population Normal (%) [10]: 95% | Population Pyknosed Nuclei (%) [10]: 6% | Population Tubulin-Different-Phenotype (%) [10]: 14% | Total Cell Count [10]: 722 | Population Apoptotic (%) [11]: 55% | Population Fragmented Nuclei (%) [11]: 10% | Population Healthy Nuclei (%) [11]: 69% | Population Hoechst High Intensity Objects (%) [11]: 6% | Population Membrane Permeable-Phenotype (%) [11]: 0% | Population Mitochondria Different-Phenotype (%) [11]: 69% | Population Mitotic Cells (%) [11]: 44% | Population Normal (%) [11]: 93% | Population Pyknosed Nuclei (%) [11]: 20% | Population Tubulin-Different-Phenotype (%) [11]: 49% | Total Cell Count [11]: 283 | Population Apoptotic (%) [12]: 63% | Population Fragmented Nuclei (%) [12]: 9% | Population Healthy Nuclei (%) [12]: 77% | Population Mitochondria Different-Phenotype (%) [12]: 72% | Population Mitotic Cells (%) [12]: 36% | Population Pyknosed Nuclei (%) [12]: 12% | Population Tubulin-Different-Phenotype (%) [12]: 41% | Total Cell Count [12]: 314
